# High-throughput results: PubChem BioAssay, several laboratories
# Rows were chosen to be rich in hits. Some 1.6% of all compounds tested hit in one or more screens of this group.
# TLR9-MyD88 inh – inhibitors of human TLR9-MyD88 binding; CHO BLA complementation TLR9-MyD88, CCF4 FRET ratio; AID 504734; 0.21% of 340,000 active; inhibition, % at 4.98 µM; Q9NR96+Q99836;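 active means inhibition above the mean over all tested compounds plus 3 SD, cut at about 21% in these data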;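 further: 0% = DMSO only wells and 100% = clavulanate BLA inhibitor control wells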
# TLR4 MyD88 comp – TLR4-MyD88 interaction inhibition in cells; HeLa CL3-4 TLR4/MyD88 BLA complementation, FRET ratio; inhibition, % at 8.4 µM; 0.18% of 200,000 active; O00206+Q99836; in the data active means inhibition above about 25%;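 further: 0% = vehicle and 100% = reference inhibitor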
# ABHD5 PLIN5 PPI – ABHD5-PLIN5 protein interaction inhibition | Q00G26+Q8WTS1 | Split G. princeps luciferase complementation, luminescence, 4 h | inhibition, % at 4 µM | 0.78% of 360,000 active | AID 602281;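 active means inhibition above the mean inhibition across every tested compound plus 3 SD, cut at about 22% in these data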;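 further: 0% = DMSO only wells and the 100% control is not disclosed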
# Target sequence (Q00G26 whole entry, looked up): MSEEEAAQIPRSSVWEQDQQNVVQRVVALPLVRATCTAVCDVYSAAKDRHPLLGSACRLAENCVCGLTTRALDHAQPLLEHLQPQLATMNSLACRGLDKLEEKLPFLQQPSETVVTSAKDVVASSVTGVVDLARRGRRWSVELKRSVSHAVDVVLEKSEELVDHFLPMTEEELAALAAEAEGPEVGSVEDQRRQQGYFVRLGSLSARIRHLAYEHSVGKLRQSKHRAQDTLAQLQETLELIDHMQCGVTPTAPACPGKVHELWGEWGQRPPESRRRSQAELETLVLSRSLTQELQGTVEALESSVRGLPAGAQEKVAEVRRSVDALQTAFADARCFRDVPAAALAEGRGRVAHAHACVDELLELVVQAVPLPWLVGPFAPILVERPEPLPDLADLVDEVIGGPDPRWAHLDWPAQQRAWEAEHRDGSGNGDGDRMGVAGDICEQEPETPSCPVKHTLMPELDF
# Target sequence (Q8WTS1 whole entry, looked up): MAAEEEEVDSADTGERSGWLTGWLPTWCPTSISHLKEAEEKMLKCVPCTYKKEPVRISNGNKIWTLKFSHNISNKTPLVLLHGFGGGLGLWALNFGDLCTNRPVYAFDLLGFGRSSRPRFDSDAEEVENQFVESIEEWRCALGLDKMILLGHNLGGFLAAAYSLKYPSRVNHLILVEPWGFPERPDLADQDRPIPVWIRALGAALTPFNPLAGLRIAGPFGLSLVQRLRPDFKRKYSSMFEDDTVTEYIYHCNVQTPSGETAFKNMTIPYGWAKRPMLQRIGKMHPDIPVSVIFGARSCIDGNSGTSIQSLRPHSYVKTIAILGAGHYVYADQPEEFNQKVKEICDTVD
# NOD2-RIPK2 inh – blocks binding of human NOD2 to RIPK2; AID 624267; inhibition, % at 4.98 µM; O43353; CHO BLA complementation NOD2-RIPK2, CCF4 ratio; 0.38% of 360,000 active; in the data active means inhibition above about 21%;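 further: 0% = vehicle only and 100% = reference blocker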
# Dynein transport – blocks dynein driven cargo transport along microtubules. 3617.4 mouse cells, GR-EGFP nuclear translocation imaging; test concentration mostly 20 µM; stimulated with dexamethasone, 1 µM; hits give low values. z-score, hits read low. 0.47% of 220,000 active. AID 1381;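 active means plate z-score of nuclear minus cytoplasmic receptor signal below a set negative limit, without overly bright fluorescence or cell loss, cut at about -3.5 in these data, passing the limit was not always enough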;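 further: z-score of nuclear minus cytoplasmic ring GR-EGFP intensity difference per well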
#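 Buffer or medium: Induction medium lacking tetracycline, stripped serum | Also added: Dexamethasone agonist, 1.0 µM final, for 30 min | Timing: 48 h induction, 1 h compound, 30 min dex at 37 °C | Detection: Formaldehyde fixation, Hoechst nuclear stain, 10x automated fluorescence imaging | Measure: Nuclear versus cytoplasmic GR-EGFP signal, averaged per well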
# B2AR ag – human beta-2 adrenergic receptor agonism by FAP | AID 504454 | response, % (no concentration beside the values) | P07550 | 0.43% of 340,000 active | Am2.2-beta2AR cells, FAP receptor internalization, flow cytometry;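 active means response above a set limit, near 3 SD of response in nonfluorescent compounds, cut at about 42% in these data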
# Dynein inh conf – dynein cargo transport inhibition, confirmation | shares compounds with Dynein transport | 3617.4 GR-EGFP nuclear translocation imaging, dexamethasone-induced | calls only at 20 µM | 69% of 1,000 active | AID 463116;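 active means inhibition of receptor movement into the nucleus at or above a set limit in both runs, with normal cell brightness and cell count; inconclusive means limit reached in only one run, brightness and count normal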;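 further: dexamethasone at 1 µM final in well for 30 min; nuclear minus cytoplasmic GR-EGFP mean intensity difference in channel 2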
# An asterisk follows results filed as active; i = inactive; ? = inconclusive; / = no result given; + = active, no number.
SMILES,TLR9-MyD88 inh,TLR4 MyD88 comp,ABHD5 PLIN5 PPI,NOD2-RIPK2 inh,Dynein transport,B2AR ag,Dynein inh conf
CC(=O)OCCCNc1cc(Sc2ccc(Cl)cc2)c2nonc2c1[N+](=O)[O-],5.6,2.1,-0.8,-4.8,-4.8*,49.5*,+
CN(C)S(=O)(=O)c1cccc(-n2sc3ccccc3c2=O)c1,3.9,-19.8,47.3*,-4.2,-3.56*,1.7,i
COc1ccc(C(CNC(=O)CNC(=O)c2cccc(C)c2)N2CCCCC2)cc1 (configuration not stated),-11.4,/,-2.9,-0.1,/,2.6,/
CC(C)N=c1scc(-c2cccs2)n1/N=C/c1ccc(O)c(O)c1O,14.5,-12.6,-22.9,3.5,-4.16*,9.6,+
Clc1ccc(-c2nnnn2-c2ccc(Cl)cc2)cc1,/,/,2.0,-7.2,-0.497,-15.7,/
COC(=O)c1scc(C)c1NC(=O)/C=C/C(=O)O,-1.4,/,4.7,-6.7,-3.76*,-6.0,i
N#CCCN(C(=O)CCl)c1cccc(Cl)c1,-1.9,9.2,5.2,1.8,-3.81*,-2.1,+
COc1cc2c(cc1OC)C(SC)=NC1(CCCC1)C2,-2.7,11.9,-4.5,3.7,-3.56*,23.6,+
Cc1ccc(-n2nnnc2C(Cl)(Cl)c2nnnn2-c2ccc(C)cc2)cc1,-8.5,1.1,12.2,-5.5,-4.6*,17.5,+
O=C1CNC(=O)c2cc(Cl)ccc2N1,-3.3,/,0.6,3.8,/,/,/
COC(=O)c1ccc(Cn2c(C)c(C(=O)NCc3cccc([N+](=O)[O-])c3)sc2=O)o1,/,/,-1.8,-8.9,/,/,/
CCOc1cc(/C=C\c2nc(O)c([N+](=O)[O-])c(=O)[nH]2)ccc1OC(C)C,2.2,/,2.0,1.0,/,-9.1,/
CN1CCN(C(=O)c2cccc3c(-c4ccc(F)c(F)c4)coc23)CC1,/,/,8.7,3.8,/,/,/
Cc1ccc(N2C(=O)CC(Sc3ncn[nH]3)C2=O)cc1C (configuration not stated),7.8,8.5,11.4,17.8,-5.96*,2.9,i
S=C(c1cccs1)N1CCN(c2ccccc2)CC1,-1.3,/,5.2,-2.8,/,-5.0,/
CC(Sc1nc(-c2ccccc2)cc(C(F)(F)F)n1)C(=O)NCc1ccco1 (configuration not stated),-5.7,-0.3,-2.4,0.0,-0.434,5.7,/
CC(=O)OCCN(C)c1cc(SC(C)C)c2nonc2c1[N+](=O)[O-],-3.9,-0.3,-6.0,-2.5,-4.67*,16.9,+
COc1cc2nc(N3CCN(C(=O)[C@H]4COc5ccccc5O4)CC3)nc(N)c2cc1OC,2.5,/,5.9,-4.1,/,7.7,/
CCOC(=O)c1cc2c(=O)n3cccc(C)c3nc2n(Cc2ccco2)c1=NC(=O)c1ccc(C)cc1,-2.1,/,-6.6,5.0,/,-6.4,/
CCOC(=O)C(C(=O)OCC)C(C(=O)OCC)N1CCOCC1 (configuration not stated),5.8,-13.7,0.5,-2.0,-4.56*,19.3,+
CC(C)(C)NC(=O)C(c1cc2ccccc2o1)n1c(=O)c(-c2ccccc2)nc2ccccc21 (configuration not stated),/,/,7.9,-4.8,/,/,/
Cc1cc(C(=O)CCl)c(C)n1-c1ccon1,2.2,0.8,2.2,-20.8,-5.55*,5.9,+
Cn1cc([N+](=O)[O-])c(C(=O)Nc2cc(Oc3ccccc3)cc([N+](=O)[O-])c2)n1,5.5,7.4,1.2,2.9,-3.86*,36.3,+
C=CCNCCCOc1ccc(Cl)cc1C(C)(C)C,0.6,2.4,-0.4,4.8,-6.67*,3.9,i
Cc1cc2cc(C(c3nnnn3C(C)(C)C)N(Cc3ccco3)CC3CCCO3)c(=O)[nH]c2cc1C (configuration not stated),3.6,1.4,7.5,5.2,0.0618,2.4,/
SMILES,TLR9-MyD88 inh,TLR4 MyD88 comp,ABHD5 PLIN5 PPI,NOD2-RIPK2 inh,Dynein transport,B2AR ag,Dynein inh conf
CS(=O)(=O)c1ccc(S(=O)CC(=O)Oc2ccc(Cl)cc2)c([N+](=O)[O-])c1 (configuration not stated),/,19.9,/,/,-6.52*,/,+
O=C(CNCc1ccccn1)Nc1ccc([N+](=O)[O-])cc1C(=O)Nc1ccccc1F,-8.2,/,3.4,-10.7,/,2.2,/
CN(C)C(CNC(=O)c1cccc(S(=O)(=O)Nc2ccc(SC(F)F)cc2)c1)c1ccccc1 (configuration not stated),-7.0,/,-3.4,-4.6,/,6.5,/
N#Cc1c(Cl)c(Cl)c2nnc(-c3ccc(Br)cc3)n2c1Cl,/,-3.3,/,/,-6.28*,/,+
COc1ccccc1NC1=C(NC(C)=O)C(=O)c2ccccc2C1=O,-10.3,-6.3,5.6,-13.4,-5.07*,5.7,?
Cc1[nH]c2ccccc2c1CN1CCc2ccccc2C1,4.4,-6.9,-5.5,-0.3,-3.83*,7.4,i
CC(C)(C)c1ccc(-c2nc(NCc3cccnc3)c3ccccc3n2)cc1,1.5,-7.9,-9.5,5.7,0.856,3.0,/
Cc1cc(Cl)cc(C)c1OCC(=O)NC1CCCCCC1,-7.9,/,0.8,-4.5,/,-5.7,/
CCCCCCc1cc2cc(-c3nnc(-c4ccccc4O)o3)c(=O)oc2cc1O,1.9,-4.7,8.4,-2.9,-5.56,/,+
CSc1ccc(CN2CCC(C)(Oc3cccc(F)c3)C2)cc1 (configuration not stated),/,/,0.1,-7.6,/,/,/
CCOC(=O)c1cn(-c2c(Cl)cccc2Cl)c2cc(Cl)c([N+](=O)[O-])cc2c1=O,-1.9,-0.7,3.2,-4.0,-4.4*,13.8,+
Nc1cccc2c1C(=O)N(C(=O)/C=C/c1cccc(F)c1)C2=O,-8.9,19.8,-2.7,4.6,-4.3*,-19.3,+
Nc1cccc2c1C(=O)N(C(=O)/C=C/c1cccc(Br)c1)C2=O,7.6,/,5.4,2.2,-4.93*,17.6,+
CC(C)C(=O)N1CCC1(C)C(=O)Nc1cccc(Oc2ccccc2)c1 (configuration not stated),/,/,-3.7,-2.7,/,/,/
CN(CC(=O)Nc1ccccc1Br)C(=O)C(Cc1ccccc1)NC(=O)c1ccccc1 (configuration not stated),2.2,/,-2.4,6.2,/,4.3,/
COc1ccc(/C=C/C(=O)c2ccc(OC)cc2OC)cc1,-7.4,4.6,0.0,9.8,-1.46,-7.2,/
O=C1CCCC(O)=C1C(C#Cc1ccccc1)C1=C(O)CCCC1=O,-3.1,13.1,10.5,0.2,-5.55*,9.9,+
CC(C)c1cc(Cn2c3ccccc3c(=O)n2C(C)CBr)on1 (configuration not stated),/,/,-7.7,0.5,/,/,/
O=C(/C=C/c1ccco1)N1CCc2ccccc21,-8.8,-10.5,5.0,-7.1,-1.85,-9.5,/
O=C(Nc1ccc(Cc2ccncc2)cc1)c1cccc([N+](=O)[O-])c1,-8.9,-3.9,0.3,-1.6,0.387,-2.8,/
O=C1NC[C@@H](CCCCN2C[C@H](Cc3ccc(O)cc3)N(CCc3ccccc3)C(=O)C2=O)N(CCc2ccccc2)C1=O,/,/,12.8,-5.9,/,/,/
COc1ccc(C)cc1S(=O)(=O)N(C)CC(=O)N1CCCC1,0.0,/,2.6,7.2,/,-4.8,/
